Tests used:
[1] = AUC (0 to infinity) in Sprague-Dawley rat at 2 mg/kg, iv by LC-MS/MS analysis; assay type: ADME, organism-based; design: route intravenous, time infinity, dose 2 mg/kg; conditions: in vivo
In short: (§1)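 The acid metabolite of the parent ester was dosed directly to Sprague-Dawley rats, iv or intragastrically (n=3). Plasma (50 µL) was spiked with 5 µL DMSO, extracted with 300 µL acetonitrile containing 50 ng/mL diclofenac internal standard, then vortexed and centrifuged at 4 °C. Supernatant was quantified by LC/MS/MS against plasma calibration standards and QCs. AUC came from noncompartmental analysis.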

[2] = Toxicity in BALB/c mouse assessed as necrosis in renal tubular epithelial cells at 50 to 100 mg/kg, ig administered for 14 days; assay type: organism-based; conditions: in vivo, po, 336 h, dose 50-100 mg/kg, time 14 day
In short: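 BALB/c mice, 10 per group: untreated blank group plus low (50 mg/kg) and high (100 mg/kg) dose groups, intragastric once daily for 14 days. Hair, behaviour and neurological signs monitored throughout. At day 14 mice were weighed and dissected. Kidney and liver tissue was fixed in 3 mm pieces, dehydrated through graded alcohol, cleared in xylene, embedded in paraffin, sectioned and examined histopathologically.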

[3] = AUC (0 to infinity) in Sprague-Dawley rat at 10 mg/kg, po by LC-MS/MS analysis; assay type: ADME, organism-based; design: route oral, time infinity, dose 10 mg/kg; conditions: in vivo; in short: as §1
[4] = Toxicity in BALB/c mouse assessed as inflammatory infiltration in liver at 50 to 100 mg/kg, ig administered for 14 days; assay type: organism-based; conditions: in vivo, po, 336 h, dose 50-100 mg/kg, time 14 day
In short: (§2)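 BALB/c mice, 10 per group, gavaged daily for 14 days at 50 or 100 mg/kg; blank control group included. Hair, behaviour and neurological signs (fremitus, convulsion, spasm, gait disturbance) were observed. At day 14, mice were weighed and given routine blood tests and serum biochemistry (ALT, AST, urea, creatinine; n = 10). Liver and kidney were examined on paraffin-embedded histology sections.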

[5] = Tmax in Sprague-Dawley rat at 10 mg/kg, po by LC-MS/MS analysis; assay type: ADME, organism-based; conditions: in vivo
In short: (§3)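 SD rats dosed iv or intragastrically. Plasma (50 µL) was mixed with diclofenac internal standard (50 ng/mL, 300 µL), vortexed, centrifuged at 4 °C, and the supernatant analysed by LC/MS/MS against spiked standard and QC curves. Noncompartmental parameters calculated; mean ± SD, n = 3 (bioavailability excepted).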

[6] = Toxicity in BALB/c mouse assessed as fremitus at 50 to 100 mg/kg, ig administered for 14 days; assay type: organism-based; conditions: in vivo, po, 336 h, dose 50-100 mg/kg, time 14 day; in short: as §2
[7] = Toxicity in BALB/c mouse assessed as effect on liver megakaryocyte at 50 to 100 mg/kg, ig administered for 14 days; assay type: organism-based; conditions: in vivo, po, 336 h, dose 50-100 mg/kg, time 14 day; in short: as §2
[8] = AUC (0 to t) in Sprague-Dawley rat at 10 mg/kg, po by LC-MS/MS analysis; assay type: ADME, organism-based; design: dose 10 mg/kg; conditions: in vivo
[9] = Permeability across apical to basolateral side in human Caco-2 cells assessed as […] yellow leakage at 10 uM incubated for 2 hrs LC-MS/MS analysis; assay type: ADME, cell-based; conditions: caco-2, 2 h
In short: (§4)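 Caco-2 monolayers, apical to basolateral direction. Plates preincubated 30 min at 37 °C, then exposed to 10 µM compound for 2 h at 37 °C without shaking. Donor and receiver samples were quenched, centrifuged and measured by LC/MS/MS, in duplicate. Papp calculated from receiver concentration, area and time. Monolayer integrity checked by TEER and by Lucifer yellow leakage (30 min, 37 °C, ex 485/em 530 nm).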

[10] = AUC (0 to t) in Sprague-Dawley rat at 2 mg/kg, iv by LC-MS/MS analysis; assay type: ADME, organism-based; design: dose 2 mg/kg; conditions: in vivo; in short: as §1
[11] = Renal toxicity in BALB/c mouse assessed as effect on serum urea level at 50 to 100 mg/kg, ig administered for 14 days; assay type: organism-based; conditions: in vivo, po, 336 h, dose 50-100 mg/kg, time 14 day; in short: as §2
[12] = Apparent permeability across apical to basolateral side in human Caco-2 cells at 10 uM incubated for 2 hrs LC-MS/MS analysis; assay type: ADME, cell-based; conditions: Caco-2; in short: as §4
Cytochrome P450 2C19 = Cytochrome P450 2C19 (Homo sapiens, UniProt P33261); assay: Inhibition of CYP2C19 in human liver microsomes using omeprazole as substrate incubated for 5 mins followed by NADPH addition and measured after 20 mins by LC-MS/MS analysis; assay type: ADME
In short: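 Human liver microsomes at 0.2 mg/mL mixed with probe substrates, preincubated 5 min at 37 °C. Reaction started with NADPH and run 20 min at 37 °C in a shaking bath. Quenched, held at -20 °C for 1 h, centrifuged, and the supernatant analysed by LC/MS/MS. Assay validated with specific inhibitors for each isoform.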

[13] = Toxicity in BALB/c mouse assessed as effect on behavioral change at 50 to 100 mg/kg, ig administered for 14 days; assay type: organism-based; conditions: in vivo, po, 336 h, dose 50-100 mg/kg, time 14 day; in short: as §2
[14] = Toxicity in Kunming mouse assessed as organism death administered orally for 3 days and observed for 17 days starting from drug administration; conditions: in vivo, po, 408 h, time 17 day
[15] = Toxicity in BALB/c mouse assessed as hepatocyte nucleus mitosis at 50 to 100 mg/kg, ig administered for 14 days; assay type: organism-based; conditions: in vivo, po, 336 h, dose 50-100 mg/kg, time 14 day; in short: as §2
[16] = Initial concentration in Sprague-Dawley rat at 2 mg/kg, iv by LC-MS/MS analysis; assay type: ADME, organism-based; conditions: in vivo; in short: as §3
[17] = Hepatotoxicity in BALB/c mouse assessed as effect on serum ALT level at 50 to 100 mg/kg, ig administered for 14 days; assay type: toxicity, organism-based; conditions: in vivo, po, 336 h, dose 50-100 mg/kg, time 14 day; in short: as §2
[18] = Cmax in Sprague-Dawley rat at 10 mg/kg, po by LC-MS/MS analysis; assay type: ADME, organism-based; design: route oral, dose 10 mg/kg; conditions: in vivo; in short: as §3
[19] = Toxicity in BALB/c mouse assessed as hepatocyte necrotic foci at 50 to 100 mg/kg, ig administered for 14 days; assay type: organism-based; conditions: in vivo, po, 336 h, dose 50-100 mg/kg, time 14 day; in short: as §2
in vitro = conditions: human, liver microsomes
[20] = Permeability across apical to basolateral side in human Caco-2 cells assessed as transepithelial electrical resistance at 10 uM incubated for 2 hrs LC-MS/MS analysis; assay type: ADME, cell-based; conditions: caco-2, 2 h; in short: as §4
[21] = Renal toxicity in BALB/c mouse assessed as effect on serum creatinine level at 50 to 100 mg/kg, ig administered for 14 days; assay type: organism-based; conditions: in vivo, po, 336 h, dose 50-100 mg/kg, time 14 day; in short: as §2
[22] = Half life in Sprague-Dawley rat at 10 mg/kg, po by LC-MS/MS analysis; assay type: ADME, organism-based; conditions: in vivo; in short: as §3
[23] = MRT in Sprague-Dawley rat at 2 mg/kg, iv by LC-MS/MS analysis; assay type: ADME, organism-based; conditions: in vivo; in short: as §3
[24] = Toxicity in BALB/c mouse assessed as effect on body weight at 50 to 100 mg/kg, ig administered for 14 days; assay type: organism-based; conditions: in vivo, po, 336 h, dose 50-100 mg/kg, time 14 day; in short: as §2
Cytochrome P450 2C9 = Cytochrome P450 2C9 (Homo sapiens, UniProt P11712); assay: Inhibition of CYP2C9 in human liver microsomes using diclofenac as substrate incubated for 5 mins followed by NADPH addition and measured after 20 mins by LC-MS/MS analysis; assay type: ADME
Cytochrome P450 2D6 = Cytochrome P450 2D6 (Homo sapiens, UniProt P10635); assay: Inhibition of CYP2D6 in human liver microsomes using dextromethorphan as substrate incubated for 5 mins followed by NADPH addition and measured after 20 mins by LC-MS/MS analysis
[25] = Half life in Sprague-Dawley rat at 2 mg/kg, iv by LC-MS/MS analysis; assay type: ADME, organism-based; conditions: in vivo; in short: as §3

Sequence of Cytochrome P450 2D6 (P10635 whole entry): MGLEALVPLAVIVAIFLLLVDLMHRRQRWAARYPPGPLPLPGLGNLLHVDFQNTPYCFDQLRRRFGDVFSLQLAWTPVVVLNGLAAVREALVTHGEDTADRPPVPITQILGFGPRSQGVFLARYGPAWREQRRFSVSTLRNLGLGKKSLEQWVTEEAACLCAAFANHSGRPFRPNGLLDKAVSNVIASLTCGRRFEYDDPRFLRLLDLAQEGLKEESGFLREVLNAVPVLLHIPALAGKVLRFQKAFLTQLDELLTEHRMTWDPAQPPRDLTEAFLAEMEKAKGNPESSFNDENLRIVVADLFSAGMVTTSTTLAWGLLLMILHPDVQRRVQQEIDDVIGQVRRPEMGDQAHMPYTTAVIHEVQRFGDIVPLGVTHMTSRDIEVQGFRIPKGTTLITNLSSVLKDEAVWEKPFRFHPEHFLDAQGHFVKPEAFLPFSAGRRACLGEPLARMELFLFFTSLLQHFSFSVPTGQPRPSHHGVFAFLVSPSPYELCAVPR
Sequence of Cytochrome P450 2C9 (P11712 whole entry): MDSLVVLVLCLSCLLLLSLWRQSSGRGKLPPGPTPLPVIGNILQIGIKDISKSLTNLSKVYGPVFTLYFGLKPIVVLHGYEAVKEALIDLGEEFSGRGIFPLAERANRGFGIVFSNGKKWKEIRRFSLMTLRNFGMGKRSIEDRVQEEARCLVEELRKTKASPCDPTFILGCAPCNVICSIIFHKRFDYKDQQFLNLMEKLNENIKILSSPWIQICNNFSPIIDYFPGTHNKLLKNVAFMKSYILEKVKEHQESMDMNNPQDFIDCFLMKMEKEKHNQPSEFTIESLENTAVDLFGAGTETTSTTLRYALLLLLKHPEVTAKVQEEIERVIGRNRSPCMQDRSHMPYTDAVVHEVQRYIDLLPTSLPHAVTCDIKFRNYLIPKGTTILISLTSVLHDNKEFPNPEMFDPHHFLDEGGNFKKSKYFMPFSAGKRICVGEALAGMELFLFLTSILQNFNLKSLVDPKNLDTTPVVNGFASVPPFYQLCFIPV
Sequence of Cytochrome P450 2C19 (P33261 whole entry, canonical isoform): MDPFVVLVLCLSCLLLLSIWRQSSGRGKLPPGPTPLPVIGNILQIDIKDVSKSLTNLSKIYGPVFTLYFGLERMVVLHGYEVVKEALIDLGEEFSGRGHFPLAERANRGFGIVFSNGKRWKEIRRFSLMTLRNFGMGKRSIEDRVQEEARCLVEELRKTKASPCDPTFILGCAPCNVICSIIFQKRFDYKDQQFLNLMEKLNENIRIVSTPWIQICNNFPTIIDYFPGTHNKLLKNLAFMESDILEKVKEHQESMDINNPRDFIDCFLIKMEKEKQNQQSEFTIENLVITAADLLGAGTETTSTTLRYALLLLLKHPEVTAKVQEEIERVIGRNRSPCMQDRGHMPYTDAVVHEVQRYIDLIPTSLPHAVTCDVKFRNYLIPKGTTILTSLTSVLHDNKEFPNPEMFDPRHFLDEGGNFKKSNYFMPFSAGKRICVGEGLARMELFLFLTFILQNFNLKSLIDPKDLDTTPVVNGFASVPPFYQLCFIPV

COc1ccc2cc(C(=O)NCCN(C)C)oc2c1.CS(=O)(=O)O
AUC(0-inf) [1]: 69 ng·h/mL | Activity [2]: Toxic | AUC(0-inf) [3]: 286 ng·h/mL | Activity [4]: Toxic | Tmax [5]: 0.5 h | Activity [6]: Non-Toxic | Activity [7]: Toxic | AUC(0-t) [8]: 278 ng·h/mL | Activity [9]: 0.158% | AUC(0-t) [10]: 59.5 ng·h/mL | Activity [11]: Non-Toxic | Papp A→B at 2 h, 10 µM [12]: 9.34 ×10⁻⁶ cm/s | IC50 (Cytochrome P450 2C19): > 10 µM | Activity [13]: Non-Toxic | LD50 [14]: > 500 mg/kg/day | Activity [15]: Toxic | C0 [16]: 17.2 ng/mL | Activity [17]: Non-Toxic | Cmax [18]: 54.2 ng/mL | Activity [19]: Toxic | microsomal CLint at 0.5 h, 100 µM (in vitro): 6.73 µL/min/mg | Activity [20]: 341 Ω·cm² | Activity [21]: Non-Toxic | half-life [22]: 4.53 h | MRT [23]: 2.85 h | Activity [24]: Non-Toxic | IC50 (Cytochrome P450 2C9): > 10 µM | IC50 (Cytochrome P450 2D6): 7.84 µM | half-life [25]: 2.52 h

— ChEMBL document CHEMBL4765342, “Substituted benzothiophene and benzofuran derivatives as a novel class of bone morphogenetic Protein-2 upregulators: Synthesis, anti-osteoporosis efficacies in ovariectomized rats and a zebrafish model, and ADME properties” (Eur J Med Chem, 2020)
